Laboratory results reported in ChEMBL document CHEMBL1122788, “Quantitative relationships between alpha-adrenergic activity and binding affinity of alpha-adrenoceptor agonists and antagonists” (J Med Chem, 1984).

What was measured:
[1] = target: T1, Adrenergic receptor alpha-2 (Rattus norvegicus, UniProt P22086+P19328+P22909); test: Binding affinity against Alpha-2 adrenergic receptor is the ability to inhibit the specific [3H]-clonidine binding (0.4 nM) to rat isolated brain membranes by 50% was reported; 1*10e-6; assay type: tissue-based, Membrane
T1 sequence (P22086 whole entry): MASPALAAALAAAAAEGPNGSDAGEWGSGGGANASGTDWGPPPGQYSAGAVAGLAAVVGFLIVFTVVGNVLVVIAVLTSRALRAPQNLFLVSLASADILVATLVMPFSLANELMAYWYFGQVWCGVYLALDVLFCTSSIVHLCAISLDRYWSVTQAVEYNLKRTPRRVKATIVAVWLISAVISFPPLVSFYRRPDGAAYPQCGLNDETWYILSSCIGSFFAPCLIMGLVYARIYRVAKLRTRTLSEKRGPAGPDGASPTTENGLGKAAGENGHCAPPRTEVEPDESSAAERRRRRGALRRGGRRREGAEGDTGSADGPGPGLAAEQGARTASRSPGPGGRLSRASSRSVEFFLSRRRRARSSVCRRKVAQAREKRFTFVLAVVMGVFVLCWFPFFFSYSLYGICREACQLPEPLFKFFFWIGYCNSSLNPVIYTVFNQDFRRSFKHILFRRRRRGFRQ
T1 sequence (P19328 whole entry): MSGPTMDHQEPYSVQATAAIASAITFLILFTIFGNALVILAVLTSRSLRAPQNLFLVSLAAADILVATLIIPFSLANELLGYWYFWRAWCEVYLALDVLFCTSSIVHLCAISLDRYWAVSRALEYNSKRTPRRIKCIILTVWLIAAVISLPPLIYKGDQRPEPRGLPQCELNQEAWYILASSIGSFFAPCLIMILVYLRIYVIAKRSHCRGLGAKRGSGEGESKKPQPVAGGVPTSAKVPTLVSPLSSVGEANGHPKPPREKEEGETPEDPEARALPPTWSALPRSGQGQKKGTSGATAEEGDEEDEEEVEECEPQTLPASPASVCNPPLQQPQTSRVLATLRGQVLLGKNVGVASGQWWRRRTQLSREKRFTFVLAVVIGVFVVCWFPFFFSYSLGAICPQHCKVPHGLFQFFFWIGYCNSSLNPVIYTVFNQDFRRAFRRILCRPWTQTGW
T1 sequence (P22909 whole entry): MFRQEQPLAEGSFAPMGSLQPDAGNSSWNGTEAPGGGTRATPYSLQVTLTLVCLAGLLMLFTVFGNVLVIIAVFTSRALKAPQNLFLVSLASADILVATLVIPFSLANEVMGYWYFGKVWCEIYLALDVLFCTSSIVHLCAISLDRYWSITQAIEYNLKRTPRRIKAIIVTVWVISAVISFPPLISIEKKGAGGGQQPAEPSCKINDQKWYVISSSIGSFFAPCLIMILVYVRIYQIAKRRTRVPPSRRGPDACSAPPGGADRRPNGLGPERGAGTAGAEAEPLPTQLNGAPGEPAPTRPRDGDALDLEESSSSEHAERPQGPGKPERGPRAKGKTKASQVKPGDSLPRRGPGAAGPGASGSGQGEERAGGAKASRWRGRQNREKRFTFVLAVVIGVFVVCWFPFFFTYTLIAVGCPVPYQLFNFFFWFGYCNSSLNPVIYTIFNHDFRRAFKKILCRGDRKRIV
Summary of the method: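 Whole rat brain (minus cerebellum) from male Wistar rats (200–250 g), homogenized in ice-cold 50 mM Tris-HCl pH 7.7 and washed twice at 50000g. […] Bound ligand was collected by rapid filtration and counted. IC50 was derived by log-probit analysis.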

[2] = target: T2, Adrenergic receptor alpha-1 (Rattus norvegicus, UniProt P15823+P23944+P43140); test: Binding affinity against alpha-1 adrenergic receptor is the ability to inhibit the specific [3H]prazosin binding (0.2 nM) to rat isolated brain membranes by 50% was reported; 6.5*10e-5; set-up: species or system Membrane
T2 sequence (P15823 whole entry): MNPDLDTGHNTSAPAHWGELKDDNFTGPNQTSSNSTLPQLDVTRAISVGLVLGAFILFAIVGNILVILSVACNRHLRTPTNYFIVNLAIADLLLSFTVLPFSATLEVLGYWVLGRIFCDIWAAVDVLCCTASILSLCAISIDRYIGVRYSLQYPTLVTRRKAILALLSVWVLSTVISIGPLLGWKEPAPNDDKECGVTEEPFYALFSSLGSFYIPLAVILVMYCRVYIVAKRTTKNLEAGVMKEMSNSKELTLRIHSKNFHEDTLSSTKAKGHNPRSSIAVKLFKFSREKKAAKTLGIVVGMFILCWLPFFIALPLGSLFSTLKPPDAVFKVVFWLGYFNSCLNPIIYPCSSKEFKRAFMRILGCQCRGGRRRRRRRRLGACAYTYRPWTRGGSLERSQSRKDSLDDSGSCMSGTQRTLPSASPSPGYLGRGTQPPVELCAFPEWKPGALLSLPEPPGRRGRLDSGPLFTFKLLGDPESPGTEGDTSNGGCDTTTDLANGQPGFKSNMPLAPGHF
T2 sequence (P23944 whole entry): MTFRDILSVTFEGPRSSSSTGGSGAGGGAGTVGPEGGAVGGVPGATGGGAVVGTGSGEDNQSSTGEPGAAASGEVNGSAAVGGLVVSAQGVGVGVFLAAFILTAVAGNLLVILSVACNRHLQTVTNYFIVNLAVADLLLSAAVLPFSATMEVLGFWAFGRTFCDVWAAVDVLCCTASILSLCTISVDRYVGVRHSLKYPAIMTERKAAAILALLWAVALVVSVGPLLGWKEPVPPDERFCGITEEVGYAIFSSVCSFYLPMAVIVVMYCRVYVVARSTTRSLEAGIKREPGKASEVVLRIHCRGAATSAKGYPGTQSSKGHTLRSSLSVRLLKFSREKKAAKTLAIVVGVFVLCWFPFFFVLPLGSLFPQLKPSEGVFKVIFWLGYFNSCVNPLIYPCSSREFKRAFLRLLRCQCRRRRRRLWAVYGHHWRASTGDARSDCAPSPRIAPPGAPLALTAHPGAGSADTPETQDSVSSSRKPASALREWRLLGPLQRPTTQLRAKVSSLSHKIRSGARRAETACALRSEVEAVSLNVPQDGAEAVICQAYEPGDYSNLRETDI
T2 sequence (P43140 whole entry): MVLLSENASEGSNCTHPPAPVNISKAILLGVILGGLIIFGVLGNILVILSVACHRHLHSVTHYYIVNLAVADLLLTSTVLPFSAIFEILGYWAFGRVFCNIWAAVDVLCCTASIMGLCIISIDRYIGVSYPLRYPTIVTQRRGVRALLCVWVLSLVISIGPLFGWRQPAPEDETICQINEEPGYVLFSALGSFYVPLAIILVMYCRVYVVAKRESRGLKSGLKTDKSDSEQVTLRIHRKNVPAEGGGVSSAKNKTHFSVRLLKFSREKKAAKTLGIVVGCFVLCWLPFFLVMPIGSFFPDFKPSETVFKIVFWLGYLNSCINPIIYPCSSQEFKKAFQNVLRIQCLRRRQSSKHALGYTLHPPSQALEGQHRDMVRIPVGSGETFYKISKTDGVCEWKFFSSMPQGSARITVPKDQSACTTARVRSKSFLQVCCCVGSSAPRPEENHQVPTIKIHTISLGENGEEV

[3] = system: Rattus norvegicus; test: Hypertensive activity (increase in arterial pressure to 60 mmHg)) after i.v. administration to pithed rats.
[4] = target: T1, Adrenergic receptor alpha-2; test: Binding affinity against Alpha-2 adrenergic receptor is the ability to inhibit the specific [3H]clonidine binding (0.4 nM) to rat isolated brain membranes by 50% was reported; 2.5*10e-9; assay type: tissue-based, Membrane
[5] = system: Rattus norvegicus; test: Hypotensive activity (25% decrease in arterial pressure) after i.v. administration to anesthetized normotensive rats.
[6] = target: T2, Adrenergic receptor alpha-1; test: Binding affinity against alpha-1 adrenergic receptor is the ability to inhibit the specific [3H]prazosin binding (0.2 nM) to rat isolated brain membranes by 50% was reported; 6.6*10e-7; assay type: tissue-based, Membrane
Summary of the method: (§1)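 Brain membranes were prepared from male Wistar rats (200–250 g, cerebellum removed) in ice-cold 50 mmol/L Tris-HCl, pH 7.7, with two 50000g spins, and used at 1 mg/mL protein (Lowry). […] Bound label was collected by vacuum filtration and counted. IC50 came from log probit analysis.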

[7] = target: T1, Adrenergic receptor alpha-2; test: Inhibition of specific [3H]clonidine binding (0.4 nM) to rat brain membranes alpha2 adrenoceptor; assay type: cell membranes, Membrane
[8] = target: T1, Adrenergic receptor alpha-2; test: Antagonist activity against B-HT 933-induced alpha-2-adrenoceptor-mediated vasoconstriction in pithed normotensive rats; assay type: functional
[9] = target: T2, Adrenergic receptor alpha-1; test: Binding affinity against alpha-1 adrenergic receptor is the ability to inhibit the specific [3H]prazosin binding (0.2 nM) to rat isolated brain membranes by 50% was reported; 1.6*10e-6; assay type: tissue-based, Membrane; summary of the method: as §1
[10] = target: T1, Adrenergic receptor alpha-2; test: Binding affinity against Alpha-2 adrenergic receptor is the ability to inhibit the specific [3H]clonidine binding (0.4 nM) to rat isolated brain membranes by 50% was reported; 3.0*10e-8; assay type: tissue-based, Membrane
[11] = target: T1, Adrenergic receptor alpha-2; test: Inhibition of specific [3H]-clonidine binding (0.4 nM) to rat brain membranes alpha-2 adrenoceptor; 2.8*10e-7; assay type: cell membranes, Membrane
[12] = target: Adrenergic receptor alpha-2 (Homo sapiens) (UniProt P08913+P18825+P18089); details: Oryctolagus cuniculus

## Cn1cc2c(NC3=NCCN3)cccc2n1 [INDANIDINE]
[1]
  IC50: 1 µM
[2]
  IC50: 65 µM
[3]
  pC60: -0.24 uM kg-1

## CC(Oc1c(Cl)cccc1Cl)C1=NCCN1 (stereo unspecified) [LOFEXIDINE]
[4]
  IC50: 0.0025 µM
[3]
  pC60: 1.99 uM kg-1
[5]
  pC25: 2.09 uM kg-1
[6]
  IC50: 0.66 µM

## c1ccc2c(c1)OCC(CN1CCCCC1)O2 (stereo unspecified) [PIPEROXAN]
[7]
  IC50: 0.14 µM
[8]
  pA2: 6.23

## c1ccc2c(c1)CCCC2C1=NCCN1 (stereo unspecified) [TETRAHYDROZOLINE]
[9]
  IC50: 1.6 µM
[10]
  IC50: 0.03 µM
[3]
  pC60: 0.9 uM kg-1
[5]
  pC25: -0.16 uM kg-1

## c1ccc(CC2=NCCN2)cc1 [TOLAZOLINE]
[11]
  IC50: 0.28 µM
[12]
  pC30: 6.15
[8]
  pA2: 5.82
